Source: PubChem BioAssay AID2445 (The Scripps Research Institute Molecular Screening Center, 2010)
Among all 320,000 compounds or so, about 200 (0.062%) were called active.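 How the source made its calls: active means activation above that plate's cutoff, the mean activation of tested compounds plus 3 SD (cut at about 6.6% in these data, passing the limit was not always enough); inactive means the rest.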 The list comes from a sample in which actives are over-represented; it also holds similar structures and randomly drawn compounds.

Molecular target: Oxytocin receptor (Homo sapiens) (UniProt P30559)
Assay: human OXTR potentiators, primary screen, fluorescence, CHO-OTR cells, Fluo-8 calcium (AID 2445);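 further: 100% uses oxytocin at 75 nM as the full agonist control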
Settings: Fluo-8 calcium fluorescence, potentiator mode, at 3 µM, hits give high values, 0% = oxytocin EC15, 100% = EC100
Summary of the method: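 assay system = CHO-OTR cells, human receptor | schedule = compound 6 min at room temperature before oxytocin, 100 s read | detection = Fluo-8 intracellular calcium fluorescence, ex 470-495, em 515-575 nm | evaluation = normalized max/min fluorescence ratio, % activation | control set = EC15 oxytocin alone as 0%, 75 nM oxytocin (EC100) as 100%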

Oxytocin receptor (Homo sapiens), sequence (P30559 whole entry, looked up): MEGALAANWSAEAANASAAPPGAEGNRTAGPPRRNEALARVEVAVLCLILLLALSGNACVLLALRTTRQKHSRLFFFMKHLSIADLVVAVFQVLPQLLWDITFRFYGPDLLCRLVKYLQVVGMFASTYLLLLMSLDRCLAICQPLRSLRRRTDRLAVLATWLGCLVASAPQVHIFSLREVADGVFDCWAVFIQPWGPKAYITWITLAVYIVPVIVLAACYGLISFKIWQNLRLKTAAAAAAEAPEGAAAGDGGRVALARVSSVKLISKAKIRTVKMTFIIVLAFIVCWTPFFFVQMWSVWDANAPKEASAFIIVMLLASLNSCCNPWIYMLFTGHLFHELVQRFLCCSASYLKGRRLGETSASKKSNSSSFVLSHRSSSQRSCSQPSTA

activation, active:
COCCn1c(CN(Cc2ccccc2)Cc2ccccc2)nc2c1c(=O)n(C)c(=O)n2C 6.98%
CCCCn1c(N)c(N2CCOCC2)c(=O)n(CC(=O)NCCc2ccccc2)c1=O 14.8%
Cc1cc(C)cc(NC(=O)CSc2ccccc2)c1 12.9%

activation, inactive:
CC(CNC(=O)c1ccc(N)cc1)NC(=O)c1ccc(N)cc1 (configuration not stated) -7.37%
CCOc1ccccc1NC(=O)CCc1nnc2ccc(NCc3ccco3)nn12 0.12%
CCCCCCNS(=O)(=O)c1ccccc1Br -3.1%
Cc1nc(CNS(=O)(=O)c2ccc(Oc3ccccc3)cc2)cs1 -14.3%
Cn1c(=O)c2sccc2n(Cc2ccc(Br)cc2)c1=O -7.63%
Cc1ccc(S(=O)(=O)N(CCCN(C)C)Cc2ccc3c(c2)OCO3)cc1 -1.86%
O=C1CCCc2nn(-c3ccccc3)nc21 -20.3%
CN(C(=O)c1cccc(NC(=O)Cc2ccc([N+](=O)[O-])cc2)c1)C1CCC1 -0.31%
COc1ccc(Br)c2c1C(=O)CC2 -5.51%
COCCN(C(=S)Nc1cccc(Cl)c1C)C(C)c1ccco1 (configuration not stated) 2.23%
C/C(=N\NC(=O)c1ccc(C)cc1)C1C(=O)c2ccccc2C1=O -16.2%
COc1cc2c(cc1OC)C(=O)NCC(C)(C)O2 0.49%
O=C(COC(=O)c1cc(S(=O)(=O)N2CCOCC2)ccc1Cl)NCCc1ccccc1 -5.23%
COc1ccc([C@H]2[C@H](C(C)=O)N3N=Cc4ccccc4C3C23C(=O)OC(C)(C)OC3=O)cc1 (some centres not stated) -5.56%
Nc1ccc(SCCN2C(=O)c3ccccc3C2=O)cc1 -2.44%
Cn1c(N)c(C(=O)COC(=O)c2ccccc2NCc2ccco2)c(=O)n(C)c1=O -14.4%
Cc1nc(-c2ccc(F)cc2)c(CC(=O)N2CCN(S(=O)(=O)c3ccc(F)cc3)CC2)s1 -7.74%
O=P(O)(CP(=O)(c1ccccc1)c1ccccc1)c1ccccc1 -9.44%
Cc1cccc(N=C2SC(C)CN2C(=O)CN2C(=O)NC3(CCCC3)C2=O)c1 (configuration not stated) -10%
Cc1cc(C)c2c(c1)c(C)cc1nnc(SCC(=O)NCc3ccco3)n12 -0.06%
CSc1cccc(NC(=O)CSc2ccccc2)c1 -15.7%
COc1ccc(OCC(=O)Nc2nnc(-c3ccco3)s2)cc1 -4.78%
COc1ccc(CCNC(=O)CCc2cn(C)c3ccccc23)c(OC)c1 -6.44%
CCOc1ccc(C(=O)Nc2cc(Cl)ccc2-n2cncn2)cc1OC 3.32%
Cc1cc(C)cc(NC(=O)CN2C(=O)c3ccccc3C2=O)c1 -3.2%
O=C(Nc1nc(-c2ccco2)c(-c2ccco2)s1)c1ccco1 -4.21%
Cc1ccccc1-c1cc(C(=O)NCc2cccs2)n(CC2CC(c3cccnc3)=NO2)n1 (configuration not stated) -4.56%
CCOc1ccccc1Nc1nnc(SCC(=O)NCC2CCCO2)s1 (configuration not stated) 0.07%
O=C(NCCCN1CCCCC1)C1CCCN(c2ncnc3c2nc2n3CCCCC2)C1 (configuration not stated) -5.62%
c1ccc(-c2cn3c(n2)CCc2ccc4cccnc4c2-3)cc1 0.09%
NC1=NN(c2cccc(C(=O)O)c2)C(=O)C1 -3.83%
O=C(CSc1n[nH]c(-c2cccnc2)n1)Nc1ccc(Cl)cc1 -11%
Cc1nc(NCc2ccccc2)c(C(N)=O)c2c1COC(C)(C)C2 -7.89%
Cc1noc(/C=C/c2ccco2)c1S(=O)(=O)N1CCC(C(=O)Nc2ccc(Cl)cn2)CC1 -2.32%
CC1CCC(NS(=O)(=O)c2ccc3c(c2)CC(=O)N3)CC1 (configuration not stated) -7.03%
Cc1ccc(CNS(=O)(=O)c2ccc3c(c2)N(C)CCO3)cc1 -5.63%
CS(=O)(=O)Nc1ccccc1C(=O)OCC(=O)NC1CC1 -5.14%
O=C(Nc1ccccc1C(=O)N1CCOCC1)c1ccc(Cl)cc1 -4.35%
COc1ccc(NC(=O)CC(NC(C)c2ccccc2)C(=O)O)cc1 (configuration not stated) 1.93%
CC(=O)c1ccc(OCC(O)CN2CCN(S(=O)(=O)c3cccc(Br)c3)CC2)cc1 (configuration not stated) -10.6%
COc1ccc(S(=O)(=O)N2CCOC2CNC(=O)C(=O)NCc2ccncc2)cc1C (configuration not stated) 2.91%
Cc1ccc(S(=O)(=O)NC2(C(F)(F)F)NC(=O)N(CCc3ccccc3)C2=O)cc1 (configuration not stated) -18.6%
CC1CCCCC12NC(=O)N(CC(=O)Nc1ccc(S(=O)(=O)Nc3ncccn3)cc1)C2=O (configuration not stated) 1.55%
CCc1cc2c(SCC(=O)Nc3ncc(Cl)c(C)c3Cl)ncnc2s1 -3.54%
COc1ccc2[nH]c(=O)c(CN(Cc3cccnc3)S(=O)(=O)c3ccccc3F)cc2c1 -13.1%
COc1ccc(SCc2noc(C(=O)NCC3CCCO3)c2C(=O)O)cc1 (configuration not stated) 3.88%
COc1cccc(N2CCN(c3ccc4nnc(CCC(=O)N5CCN(C)CC5)n4n3)CC2)c1 -0.01%
OCCN1CCOCCOCCN(CCO)CCN(CCO)CC1 -14%
CC1(C)CC(=O)CC2(C1)NCC(c1ccccc1Cl)c1c2[nH]c2ccccc12 (configuration not stated) -23.6%
CCOc1ccc(-c2c(C)n([O-])c3c([n+]2=O)CCCC3)cc1 -2.39%
O=C(NCC(c1ccco1)N1CCc2ccccc21)c1cccc(F)c1 (configuration not stated) -9.25%
CC(C)N(Cc1ccccc1)C(=O)COC(=O)c1cnccn1 -12.7%
CCc1ccc(C(=O)NC(=S)Nc2ccccc2N2CCOCC2)cc1 -6.63%
CCc1c(SCCC(=O)O)nc2ccccc2c1C 2.81%
CC1CCCC(NC(=O)CSc2nccn2C)C1C (configuration not stated) -21.1%
CCCC(NC(=O)c1ccccc1)c1nc2ccccc2n1Cc1ccc(C(=O)OC)o1 (configuration not stated) 4.77%
C=CCN(N=Nc1cccc([N+](=O)[O-])c1)c1cccc([N+](=O)[O-])c1 -14.2%
Cc1cccc2c1-c1sc(C(=O)NCCCN3CCc4ccccc4C3)cc1CO2 -6.4%
CCN(CC(=O)NCc1cccs1)C(=O)c1cccc(S(=O)(=O)Nc2ccccc2OC)c1 -5.42%
CCOC(=O)c1ccccc1NC(=O)c1c(N)n(C)c(=O)[nH]c1=O -5.38%
Cc1noc(C)c1NC(=O)Nc1ccc2c(c1)C(=O)N([C@H](C)CO)C[C@H](C)[C@@H](CN(C)C(=O)Nc1ccccc1)O2 -1.66%
CCCCn1c(N)c(N(CC(C)C)C(=O)CSc2ccc([N+](=O)[O-])cc2)c(=O)[nH]c1=O 1.02%
COC(=O)C1CCN(C(=O)COC(=O)c2cc(S(=O)(=O)N3CCOCC3)ccc2C)CC1 -5.03%
CCOC(=O)[C@H]1[C@H]2COc3cc(OC)ccc3[C@@H]2N2C(=O)N(c3ccc(Br)cc3)C(=O)[C@@]12C -10.7%
Cc1ccc2nc(NC(=O)C3CSC4(C)CCC(=O)N34)sc2c1 (configuration not stated) -1.9%
Cc1ccc(OCc2nnc(SC3CCc4ccccc4C3=O)n2C)cc1 (configuration not stated) -7.17%
COC(=O)C1=C[C@@H](C(=O)OC)[C@@H]2C3=C(C(=O)[C@]2(C)NC(=O)c2ccccc2)[C@H](C)n2c(=O)n(C)c(=O)n2[C@@H]3C1 -11.9%
COc1ccc(C[C@H]2CN3C(=NC[C@H]3C)N2CCNC(=O)CCC2CCCCC2)cc1 3.05%
O=C(CCc1nnc2ccc(NCc3ccccc3Cl)nn12)NCC1CCN(C2CCCC2)C1 (configuration not stated) -8.06%
Cc1cc(C(=O)OCC(=O)Nc2ccccc2Cl)c(C)o1 1.55%
Brc1ccc(-c2n(-c3ccccn3)c3ccccc3[n+]2-c2ccccn2)cc1 -4.84%
Cc1cc(NC(=O)Nc2c[nH]c(=O)[nH]c2=O)ccc1Br -3.04%
COc1cccc(-n2c(=O)c3c(C)c(C(=O)N(C)C)sc3n(CC(=O)NCCc3ccc(OC)c(OC)c3)c2=O)c1 -15.7%
COC(=O)C1(C)CC1(c1ccccc1)c1ccccc1 (configuration not stated) -14.7%
CCO[C@H]1OC(C(=O)Nc2ccccc2)=C[C@@H](C2CC2)[C@@H]1CCCO -3.89%
Cc1ccc(S(=O)(=O)NCC2CCC(C(=O)N3CCOCC3)CC2)cc1 (configuration not stated) -11.8%
COC(=O)CSc1snnc1-c1ccc(Cl)c(Cl)c1 -15.7%
C=CCNC(=O)COC(=O)CNC(=O)c1cc(Cl)cc([N+](=O)[O-])c1 6.81%
O=C(COc1ncnc2c(Cl)cc(Cl)cc12)N1CCN(S(=O)(=O)c2ccccc2)CC1 -0.15%
Cc1ccc(S(=O)(=O)N(C)c2ccc(OCC(=O)OCc3ccc(C#N)cc3)cc2)cc1 -6.02%
COCCCNC(=O)CSc1nc2ccc(N3CCOCC3)cc2c(=O)n1CCc1ccccc1 -1.26%
Cn1cccc1C(=O)N1CCc2ccccc2C1 -4.4%
O=C(COC(=O)c1ccc(F)cc1F)Nc1ncccn1 -2.64%
C=CCOC(=O)C1=C[C@@H](c2ccc3c(c2)OCO3)C[C@@H](OCCCCO)O1 -0.78%
